Activity calls are given as the source filed them. The calls are words filed in the database; no cut-off is given here.
Assays:
[1] = test system: DU-145; test: Cytotoxicity against human DU145 cells assessed as cell viability after 72 hrs by MTT assay; format: functional, cell-based; conditions: DU-145, 72 h
Procedure, shortened: (§1)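 Cells were grown at 37 °C in humidified 5% CO2/95% air. DU145 and A549 were kept in DMEM with 10% FCS, glutamine and nonessential amino acids. LNCaP, KB and M14 were kept in RPMI with 10% FCS, and Caco2 in MEM with 10% FCS. For the MTT assay, 1 × 10^4 cells were seeded per well and preincubated 24 h, then treated 72 h (DMSO ≤0.1%). MTT (0.5% in PBS) was added 4 h before the end, formazan was dissolved in DMSO, and OD was read at 550 nm. Triplicates were run.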

[2] = test system: A549; test: Cytotoxicity against human A549 cells assessed as cell viability after 72 hrs by MTT assay; format: functional, cell-based; conditions: A549, 72 h; procedure, shortened: as §1
[3] = test system: LNCaP; test: Cytotoxicity against human LNCAP cells assessed as cell viability after 72 hrs by MTT assay; format: functional, cell-based; procedure, shortened: as §1
[4] = test system: KB; test: Cytotoxicity against human KB cells assessed as cell viability after 72 hrs by MTT assay; format: functional, cell-based; procedure, shortened: as §1
[5] = Cytotoxicity against human fibroblasts assessed as cell viability after 72 hrs by MTT assay relative to control; format: cell-based, Fibroblast; set-up: concentration or dose not given beside the values; conditions: read-out: Activity
[6] = test system: M14; test: Cytotoxicity against human M14 cells assessed as cell viability after 72 hrs by MTT assay; format: functional, cell-based; conditions: M14, 72 h; procedure, shortened: as §1
[7] = test system: Caco-2; test: Cytotoxicity against human Caco2 cells assessed as cell viability after 72 hrs by MTT assay; format: functional, cell-based; conditions: Caco-2, 72 h; procedure, shortened: as §1
[8] = test system: DU-145; test: Decrease in total GSK3beta protein level in human DU145 cells at 0.1 uM after 72 hrs by Western blotting analysis; format: functional, cell-based; conditions: 1 uM, in the assay text read “1 uM” for “0.1 uM”
Procedure, shortened: (§2)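 DU145 cells were treated 72 h, rinsed in PBS and lysed in 2% SDS buffer (50 mM Tris-HCl pH 6.8, protease inhibitors, 2 mM orthovanadate, 1 mM NaF, 1 mM pyrophosphate). Protein was quantified by BCA, and equal protein was run on 10% SDS-PAGE and blotted to nitrocellulose. Blots were blocked in 5% milk TBS-Tween 0.1%, detected by ECL and normalized to β-actin. Results are mean SEM of three experiments, with Student's t test versus control.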

[9] = target: T1, Mitogen-activated protein kinase; ERK1/ERK2 (Homo sapiens) (UniProt P27361+P28482); test: Inhibition of ERK1/2 phosphorylation at Thr202/Tyr204 in human DU145 cells at 1 uM after 72 hrs by Western blotting analysis relative to control; format: cell-based; conditions: DU-145; procedure, shortened: as §2
T1 sequence (P27361 whole entry, looked up): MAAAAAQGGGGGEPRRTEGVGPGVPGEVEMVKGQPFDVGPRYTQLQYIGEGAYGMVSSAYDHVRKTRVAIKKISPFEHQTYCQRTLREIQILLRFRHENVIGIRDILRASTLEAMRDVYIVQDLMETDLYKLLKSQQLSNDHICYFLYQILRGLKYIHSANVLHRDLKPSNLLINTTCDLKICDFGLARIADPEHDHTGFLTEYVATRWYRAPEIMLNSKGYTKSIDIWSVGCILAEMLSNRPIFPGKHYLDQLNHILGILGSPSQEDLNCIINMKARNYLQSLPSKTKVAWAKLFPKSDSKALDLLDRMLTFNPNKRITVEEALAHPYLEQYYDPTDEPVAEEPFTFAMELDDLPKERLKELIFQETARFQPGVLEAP
T1 sequence (P28482 whole entry, looked up): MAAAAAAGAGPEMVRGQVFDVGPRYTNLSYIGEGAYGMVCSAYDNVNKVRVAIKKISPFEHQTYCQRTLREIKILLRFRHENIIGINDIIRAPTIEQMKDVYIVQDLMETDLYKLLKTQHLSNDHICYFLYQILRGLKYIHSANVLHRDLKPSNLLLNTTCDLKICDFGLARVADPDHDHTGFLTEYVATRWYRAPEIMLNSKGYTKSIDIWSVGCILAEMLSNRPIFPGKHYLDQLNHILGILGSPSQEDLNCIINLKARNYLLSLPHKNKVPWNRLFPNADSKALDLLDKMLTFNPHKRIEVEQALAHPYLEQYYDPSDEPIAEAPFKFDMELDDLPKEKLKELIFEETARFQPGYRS

[10] = test system: DU-145; test: Decrease in total GSK3beta protein level in human DU145 cells at 1 uM after 72 hrs by Western blotting analysis; format: functional, cell-based; procedure, shortened: as §2
[11] = target: RAC-alpha serine/threonine-protein kinase (Homo sapiens) (UniProt P31749); test: Inhibition of AKT phosphorylation at Ser473 in human DU145 cells at 1 uM after 72 hrs by Western blotting analysis relative to control; format: cell-based; conditions: DU-145; procedure, shortened: as §2
RAC-alpha serine/threonine-protein kinase (Homo sapiens), sequence (P31749 whole entry): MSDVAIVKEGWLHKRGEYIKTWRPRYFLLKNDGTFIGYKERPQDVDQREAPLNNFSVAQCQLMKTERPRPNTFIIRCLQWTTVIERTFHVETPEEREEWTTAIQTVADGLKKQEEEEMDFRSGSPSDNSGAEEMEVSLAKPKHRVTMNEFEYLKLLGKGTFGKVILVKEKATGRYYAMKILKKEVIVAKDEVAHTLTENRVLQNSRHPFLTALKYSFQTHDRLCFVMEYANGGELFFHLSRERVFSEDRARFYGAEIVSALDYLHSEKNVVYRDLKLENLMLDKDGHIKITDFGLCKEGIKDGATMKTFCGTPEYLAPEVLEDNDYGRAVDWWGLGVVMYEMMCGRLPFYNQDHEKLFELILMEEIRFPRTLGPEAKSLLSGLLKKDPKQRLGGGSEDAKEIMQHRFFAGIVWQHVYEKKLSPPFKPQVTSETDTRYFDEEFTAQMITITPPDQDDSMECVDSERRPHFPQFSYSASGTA

[12] = target: T1, Mitogen-activated protein kinase; ERK1/ERK2 (Homo sapiens); test: Inhibition of ERK1/2 phosphorylation at Thr202/Tyr204 in human DU145 cells at 0.1 uM after 72 hrs by Western blotting analysis relative to control; format: cell-based; conditions: DU-145; procedure, shortened: as §2
[13] = test system: DU-145; test: Increase in p21 protein expression in human DU145 cells at 1 uM after 72 hrs by Western blotting analysis; format: functional, cell-based; procedure, shortened: as §2
[14] = target: RAC-alpha serine/threonine-protein kinase (Homo sapiens) (UniProt P31749); test: Inhibition of AKT phosphorylation at Ser473 in human DU145 cells at 0.1 uM after 72 hrs by Western blotting analysis relative to control; format: cell-based; conditions: DU-145; procedure, shortened: as §2
[15] = test system: DU-145; test: Effect on total AKT protein level in human DU145 cells at 1 uM after 72 hrs by Western blotting analysis; format: functional, cell-based; procedure, shortened: as §2
[16] = test system: DU-145; test: Effect on total ERK1/2 protein level in human DU145 cells at 0.1 uM after 72 hrs by Western blotting analysis; format: functional, cell-based; procedure, shortened: as §2
[17] = target: Glycogen synthase kinase-3 beta (Homo sapiens) (UniProt P49841); test: Inhibition of GSK3beta phosphorylation at Ser9 in human DU145 cells at 0.1 uM after 72 hrs by Western blotting analysis; format: cell-based; conditions: DU-145; procedure, shortened: as §2
Glycogen synthase kinase-3 beta (Homo sapiens), sequence (P49841 whole entry, looked up): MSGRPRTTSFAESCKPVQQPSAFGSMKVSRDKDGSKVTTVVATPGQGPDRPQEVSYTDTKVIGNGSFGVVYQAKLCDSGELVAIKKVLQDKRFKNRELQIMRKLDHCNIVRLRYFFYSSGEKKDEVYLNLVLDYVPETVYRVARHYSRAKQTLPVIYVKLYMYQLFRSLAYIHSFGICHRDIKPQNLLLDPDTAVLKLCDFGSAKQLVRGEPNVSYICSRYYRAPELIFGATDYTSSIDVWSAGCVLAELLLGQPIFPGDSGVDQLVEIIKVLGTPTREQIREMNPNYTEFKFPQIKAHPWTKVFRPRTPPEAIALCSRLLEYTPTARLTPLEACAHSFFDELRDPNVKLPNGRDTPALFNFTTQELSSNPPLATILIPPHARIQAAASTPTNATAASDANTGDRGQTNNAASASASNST

[18] = target: Glycogen synthase kinase-3 beta (Homo sapiens) (UniProt P49841); test: Inhibition of GSK3beta phosphorylation at Ser9 in human DU145 cells at 1 uM after 72 hrs by Western blotting analysis; format: cell-based; conditions: DU-145; procedure, shortened: as §2
[19] = test system: DU-145; test: Effect on total ERK1/2 protein level in human DU145 cells at 1 uM after 72 hrs by Western blotting analysis; format: functional, cell-based; procedure, shortened: as §2
[20] = target: T2, AKT/p21CIP1 (Homo sapiens) (UniProt P38936+P31749); test: Inhibition of AKT/p21CIP1 in human DU145 cells assessed as decrease in ratio of phosphorylated retinoblastoma level to unphosphorylated retinoblastoma level at 0.1 uM after 72 hrs by Western blotting analysis; format: cell-based; conditions: DU-145, 1 uM, in the assay text read “1 uM” for “0.1 uM”
Procedure, shortened: (§3)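 DU145 cells were treated 72 h and lysed in 2% SDS buffer. Equal protein was resolved by SDS-PAGE and probed for phospho-Rb Ser249/Thr252, total Rb (1:200 each) and α-tubulin. Bands were visualized on autoradiography film and read densitometrically relative to α-tubulin. The p-Rb/Rb ratio was compared with control. Results are mean SEM of three experiments, with Student's t test.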

[21] = test system: DU-145; test: Effect on total AKT protein level in human DU145 cells at 0.1 uM after 72 hrs by Western blotting analysis; format: functional, cell-based; procedure, shortened: as §2
[22] = test system: DU-145; test: Increase in p21 protein expression in human DU145 cells at 0.1 uM after 72 hrs by Western blotting analysis; format: functional, cell-based; conditions: 1 uM, in the assay text read “1 uM” for “0.1 uM”; procedure, shortened: as §2
[23] = target: T2, AKT/p21CIP1 (Homo sapiens); test: Inhibition of AKT/p21CIP1 in human DU145 cells assessed as decrease in ratio of phosphorylated retinoblastoma level to unphosphorylated retinoblastoma level at 1 uM after 72 hrs by Western blotting analysis; format: cell-based; conditions: DU-145; procedure, shortened: as §3

Compound | IC50 [1] | IC50 [2] | IC50 [3] | IC50 [4] | viability at 72 h [5] | IC50 [6] | IC50 [7] | other results
COc1cc(/C(=C\c2cn(C(C)=O)c3ccc(OCc4ccccc4)cc23)C(=O)O)cc(OC)c1OC | 0.95 µM | 89.1 µM | 59.6 µM | > 100 µM | 85% | 57.1 µM |  | 
COc1ccc(/C(=C\c2c[nH]c3ccc(OCc4ccccc4)cc23)C(N)=O)cc1 | 39.8 µM |  |  | > 100 µM | 85% | > 100 µM | > 100 µM | 
COc1cc(OC)cc(/C(=C\c2cn(C(C)=O)c3ccc(OCc4ccccc4)cc23)C(=O)O)c1 | 0.88 µM | 26 µM | 26.1 µM | 30.4 µM | 85% | 94 µM |  | 
O=C(O)/C(=C/c1c[nH]c2ccccc12)c1ccccc1 | > 100 µM |  |  | > 100 µM | 85% | > 100 µM | > 100 µM | 
COc1ccc(Cn2cc(/C=C(/C(=O)O)c3ccccc3)c3cc(OCc4ccccc4)ccc32)cc1 | 0.86 µM | 1 µM | 38.2 µM | 97 µM | 85% | 64.5 µM |  | 
NC(=O)/C(=C/c1c[nH]c2ccccc12)c1ccccc1 | 33.3 µM |  |  | > 100 µM | 85% | 45.4 µM | > 100 µM | 
COc1ccc(/C(=C\c2cn(C(C)=O)c3ccc(OCc4ccccc4)cc23)C(=O)O)cc1OC | 1.05 µM | 54.8 µM | > 100 µM | 96.7 µM | 85% | 65.5 µM |  | 
CC(=O)n1cc(/C=C(/C(=O)O)c2ccccc2)c2cc(OCc3ccccc3)ccc21 | 26.7 µM | 57.5 µM | > 100 µM | 55.5 µM | 85% | > 100 µM |  | 
COc1ccc(/C(=C\c2c[nH]c3ccc(OCc4ccccc4)cc23)C(=O)O)cc1 | 38.1 µM |  |  | 38.5 µM | 85% | 58.4 µM | > 100 µM | 
O=C(O)/C(=C/c1c[nH]c2ccc(OCc3ccccc3)cc12)c1ccccc1 | 34.7 µM |  |  | 55.5 µM | 85% | 95.2 µM | 41.6 µM | 
CC(=O)n1cc(/C=C(/C(=O)O)c2ccc(Cl)cc2)c2cc(OCc3ccccc3)ccc21 | 1.13 µM | 52.3 µM | > 100 µM | > 100 µM | 85% | > 100 µM |  | 
COc1ccc(OC)c(/C(=C\c2cn(C(C)=O)c3ccc(OCc4ccccc4)cc23)C(=O)O)c1 | 0.83 µM | 54.5 µM | 44.1 µM | > 100 µM | 85% | 87.1 µM |  | 
COc1ccc(/C(=C\c2cn(C(C)=O)c3ccc(OCc4ccccc4)cc23)C(=O)O)cc1 | 0.91 µM | > 100 µM | 85 µM | > 100 µM | 85% | > 100 µM |  | Activity [8]: Active; inhibition [9]: 40%; Activity [10]: Active; inhibition [11]: 20%; inhibition [12]: Active; Activity [13]: Active; inhibition [14]: Active; Activity [15]: inactive; Activity [16]: inactive; inhibition [17]: inactive; inhibition [18]: inactive; Activity [19]: inactive; inhibition [20]: Active; Activity [21]: inactive; Activity [22]: Active; inhibition [23]: Active
COc1ccc(/C(=C\c2c[nH]c3ccccc23)C(N)=O)cc1 | 40 µM |  |  | 86.2 µM | 85% | 53 µM | > 100 µM | 
COc1ccccc1/C(=C\c1cn(C(C)=O)c2ccc(OCc3ccccc3)cc12)C(=O)O | 1.01 µM | 57.2 µM | 48.5 µM | > 100 µM | 85% | > 100 µM |  | 
CC(=O)n1cc(/C=C(/C(=O)O)c2ccc3c(c2)OCO3)c2cc(OCc3ccccc3)ccc21 | 1.15 µM | 53.6 µM | 99.1 µM | > 100 µM | 85% | > 100 µM |  | 
COc1ccc(/C(=C\c2c[nH]c3ccccc23)C(=O)O)cc1 | > 100 µM |  |  | > 100 µM | 85% | > 100 µM | > 100 µM | 
CC(=O)n1cc(/C=C(/C(=O)O)c2ccc(OCc3ccccc3)cc2)c2cc(OCc3ccccc3)ccc21 | 1.41 µM | 44.1 µM | 77.7 µM | 43 µM | 85% | 58.2 µM |  | 
COc1cccc(/C(=C\c2cn(C(C)=O)c3ccc(OCc4ccccc4)cc23)C(=O)O)c1 | 1.08 µM | 45.2 µM | 65.1 µM | > 100 µM | 85% | > 100 µM |  | 
NC(=O)/C(=C/c1c[nH]c2ccc(OCc3ccccc3)cc12)c1ccccc1 | 30.9 µM |  |  | 40.3 µM | 85% | > 100 µM | > 100 µM | 
